The record followed here is ChEMBL document CHEMBL1145345, “Galactosyl derivatives of L-arginine and D-arginine: synthesis, stability, cell permeation, and nitric oxide production in pituitary GH3 cells” (J Med Chem, 2006).

What all share (assay type): functional, cell-based
The subject of assay [1] is AEC. The assay can be described thus: Increase in DAF2 monitored NO production in BAEC at 10 mM after 30 mins. The note with it: Bos taurus. In outline: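 Bovine aortic endothelial cells grown in DMEM/10% FBS, exposed to 10 mM compound in normal Krebs solution (pH 7.4) for 30 min at 37 °C. Then loaded with 10 µM DAF-2DA for 30 min, fixed with 4% paraformaldehyde for 5 min, and imaged by fluorescence microscopy (ex/em 495/515 nm). Output is % of Krebs-only control fluorescence.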

The test system of assay [2] is GH3. The assay can be described thus: Area under DAF2 monitored nitrite production in GH3 cells-incubation period curve.
For assay [3], the system named is GH3. The assay can be described thus: Increase in DAF2 monitored NO production in GH3 cells at 30 mins. In outline: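 GH3 cells in F10 with 10% FBS and 15% horse serum, treated 30 min at 37 °C with 3, 10 or 30 mM compound in normal Krebs (pH 7.4). Loaded with 10 µM DAF-2DA for 30 min, fixed in 4% paraformaldehyde, and fluorescence read by densitometry at 495/515 nm. Reported as % of Krebs-only control; mean ± S.E. of three values from three sessions.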

The subject of assay [4] is GH3. The assay can be described thus: Increase in DAF2 monitored nitrite production in GH3 cells at 30 mins.

Structures are written as SMILES. The source made the active and inactive calls. The rule behind the calls is not given here.

Regarding `N=C(N)NCCC[C@@H](N)C(=O)O`, in assay [1], the result was Active. The compound further yielded an AUC in assay [2] of 2470 ng·h/mL.

`N=C(N)NCCC[C@H](N)C(=O)O`: the outcome in assay [1] was Active. The AUC in assay [2] was 1390 ng·h/mL.

As for `NC(N)=NCCC[C@@H](N)C(=O)OC[C@H]1O[C@H](O)[C@H](O)[C@@H](O)[C@H]1O`, in assay [1], the result was Active. This compound came in with an AUC in assay [2] of 7500 ng·h/mL.

With `NC(N)=NCCC[C@H](N)C(=O)OC[C@H]1O[C@H](O)[C@H](O)[C@@H](O)[C@H]1O`, the outcome in assay [3], in assay [4] and in assay [1] was Active.
